Here are results for three compounds from ChEMBL document CHEMBL3792374, “Discovery of a ring-opened derivative of 3-n-butylphthalide bearing NO/H2S-donating moieties as a potential anti-ischemic stroke agent” (Eur J Med Chem, 2016).

Calls of active or inactive are those of the source. No cut-off for these calls is given here.

Data set [1] relates to Rattus norvegicus. In words: Antioxidant activity in Sprague-Dawley rat brain tissue model of transient middle cerebral artery occlusion stroke model assessed as increase in superoxide dismutase levels per mg of protein at 80 mg/kg […] measured 24 hrs after reperfusion by nitroblue tetrazolium assay relative to control. The data set is classed as functional.
Data set [2] concerns Rattus norvegicus. In words: Antioxidant activity in Sprague-Dawley rat brain tissue model of transient middle cerebral artery occlusion stroke model assessed as increase in glutathione peroxidase levels per mg of protein at 80 mg/kg […] measured 24 hrs after reperfusion by DTNB assay relative to control. The data set is classed as functional.
A short description of data set [3]: Antiplatelet activity in rabbit platelet-rich plasma assessed as inhibition of ADP-induced platelet aggregation at 0.1 mM preincubated for 5 mins followed by addition of ADP measured within 5 mins by Borns turbidimetric method. Format: functional. Particulars: Oryctolagus cuniculus. In outline:
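Rabbit carotid blood was citrated (3.8%, 9:1). PRP was obtained at 500 g for 10 min and PPP at 3000 g for 10 min. PRP was preincubated in duplicate for 5 min at 37 °C with 0.1 mM compound, plus carboxy-PTIO or BSS where indicated. ADP was then added and maximal light transmission recorded within 5 min, within 3 h of blood collection. Inhibition % was calculated versus control. Mean ± SD of three independent experiments.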

Data set [4] in a line: Antiplatelet activity in rabbit platelet-rich plasma assessed as inhibition of ADP-induced platelet aggregation preincubated for 5 mins followed by addition of ADP measured within 5 mins by Borns turbidimetric method. The data set is classed as functional. To be noted: Oryctolagus cuniculus. The essentials: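 Platelet-rich plasma from citrated rabbit carotid blood was preincubated in duplicate at 37 °C for 5 min with compound at 0.1, 0.2, 0.4, 0.8 or 1.6 mM. ADP-induced aggregation was then recorded turbidimetrically, as maximal light transmission within 5 min. Inhibition was calculated versus vehicle control, and IC50 values were derived. Mean ± SD, n = 6, ANOVA/Tukey.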

Data set [5] has as its system Rattus norvegicus. Nature of the data set: Neuroprotective activity in Sprague-Dawley rat model of transient middle cerebral artery occlusion stroke model assessed as neurological deficit at 80 mg/kg administered via oral gavage for 7 days after ischemia onset measured 24 hrs after middle cerebral artery occlusion by Longa's method. Format: functional, organism-based. Particulars: in the assay text read “before ischemia onset” for “after ischemia onset”. The essentials:
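Male SD rats (280–320 g) received daily gavage for 7 days, with 0.5% CMC-Na as vehicle. Two hours after the last dose they underwent 2 h MCAO with reperfusion under chloral hydrate anesthesia; core temperature was held at 37 °C. Neurological deficit was scored blinded by Longa's method 24 h after reperfusion, between 10 and 11 a.m. Kruskal–Wallis test followed by Mann–Whitney U test.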

Data set [6] in a line: Induction of nitric oxide release in potassium phosphate buffer at pH 7.4 at 0.1 mM after 30 mins by Griess assay. The data set is classed as physicochemical. To be noted: pH 7.4, 0.5 h, 100 µM. The essentials: (§1)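 Compound (0.1 mM) in PBS pH 7.4 containing 2% DMSO and 5.0 mM L-cysteine was held at 37 °C for 15–300 min. Samples were taken every 15 min up to 120 min, then every 30 min. Each sample was reacted with Griess reagent for 10 min at 37 °C and absorbance read at 540 nm. Nitrite was quantified from a nitrite standard curve. Means reported; intra-group variation <10%.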

The nature of data set [7]: Induction of nitric oxide release in potassium phosphate buffer at pH 7.4 at 0.1 mM after 45 mins by Griess assay. Format: physicochemical. Particulars: pH 7.4, 0.75 h, 100 µM. The essentials: as §1
Background: The Griess reaction detects nitrite, a stable product of nitric oxide.

Data set [8] in a line: Induction of nitric oxide release in potassium phosphate buffer at pH 7.4 at 0.1 mM after 60 mins by Griess assay. The data set is classed as physicochemical. To be noted: pH 7.4, 1 h, 100 µM. The essentials: as §1
A short description of data set [9]: Induction of nitric oxide release in potassium phosphate buffer at pH 7.4 at 0.1 mM after 75 mins by Griess assay. Format: physicochemical. Particulars: pH 7.4, 1.25 h, 100 µM. In outline:
as §1

Data set [10] can be described thus: Induction of nitric oxide release in potassium phosphate buffer at pH 7.4 at 0.1 mM after 90 mins by Griess assay. Format: physicochemical. Particulars: pH 7.4, 1.5 h, 100 µM. The essentials: as §1
Data set [11] is described as follows: Induction of nitric oxide release in potassium phosphate buffer at pH 7.4 at 0.1 mM after 105 mins by Griess assay. The data set is classed as physicochemical. Particulars: pH 7.4, 1.75 h, 100 µM. In outline: as §1
The nature of data set [12]: Induction of nitric oxide release in potassium phosphate buffer at pH 7.4 at 0.1 mM after 120 mins by Griess assay. The data set is classed as physicochemical. To be noted: pH 7.4, 2 h, 100 µM. The essentials: as §1
Data set [13] is described as follows: Induction of nitric oxide release in potassium phosphate buffer at pH 7.4 at 0.1 mM after 150 mins by Griess assay. To be noted: pH 7.4, 2.5 h, 100 µM. The data set is classed as physicochemical. In outline: as §1
Data set [14] in a line: Induction of nitric oxide release in potassium phosphate buffer at pH 7.4 at 0.1 mM after 180 mins by Griess assay. The data set is classed as physicochemical. To be noted: pH 7.4, 3 h, 100 µM. The essentials:
as §1

Data set [15] is described as follows: Induction of nitric oxide release in potassium phosphate buffer at pH 7.4 at 0.1 mM after 240 mins by Griess assay. Format: physicochemical. Particulars: pH 7.4, 4 h, 100 µM. In outline:
as §1

The nature of data set [16]: Induction of nitric oxide release in potassium phosphate buffer at pH 7.4 at 0.1 mM after 300 mins by Griess assay. To be noted: pH 7.4, 5 h, 100 µM. The data set is classed as physicochemical. In outline: as §1
Data set [17] relates to Liver. Nature of the data set: Induction of hydrogen sulfide release in rat liver homogenate at 100 uM after 30 mins by microplate reader method (reference value: 1.03 to 1.21%). The data set is classed as functional, tissue-based. The essentials: (§2)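 Compound was incubated at 37 °C for 0–90 min with fresh rat liver homogenate. The reaction was stopped with 1% zinc acetate and 10% trichloroacetic acid. N,N-dimethyl-p-phenylenediamine sulfate in 7.2 M HCl and FeCl3 in 1.2 M HCl were added, and absorbance was read at 670 nm after 10 min. Values were calculated against an NaHS standard curve as cumulative % conversion to H2S, n = 6.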

Data set [18] has as its system Liver. In words: Induction of hydrogen sulfide release in rat liver homogenate at 100 uM after 60 mins by microplate reader method (reference value: 1.03 to 1.21%). Format: functional, tissue-based. In outline: as §2
For data set [19], the system named is Liver. Nature of the data set: Induction of hydrogen sulfide release in rat liver homogenate at 100 uM after 90 mins by microplate reader method (reference value: 1.03 to 1.21%). The data set is classed as functional, tissue-based. The essentials:
as §2

Data set [20] can be described thus: Induction of nitric oxide release in potassium phosphate buffer at pH 7.4 at 0.1 mM after 15 mins by Griess assay. Format: physicochemical. Particulars: pH 7.4, 0.25 h, 100 µM. In outline:
as §1

The test system of data set [21] is Liver. Nature of the data set: Induction of hydrogen sulfide release in rat liver homogenate at 100 uM after 15 mins by microplate reader method (reference value: 1.03 to 1.21%). Format: functional, tissue-based. The essentials:
as §2

One may read the inhibition as how much of the control response was suppressed. In general, IC50 refers to the concentration needed to halve the response being measured. With `CCCCC1OC(=O)c2ccccc21` (stereo not drawn) [RAC-3-N-BUTYLPHTHALIDE], the Activity with Rattus norvegicus [1] worked out at 24.36%; in the data set with Rattus norvegicus [2], 63.55%. Further, the inhibition at 100 µM in data set [3] stood at 12.9%. Further, in data set [4], the IC50 stood at 740 µM. Besides, in the data set on Rattus norvegicus [5], the result was inactive.
Consider `CCCCC(OC(=O)CN1CCN(CCCCOc2ccc(-c3cc(=S)ss3)cc2)CC1)c1ccccc1C(=O)Oc1ccc(/C=C/C(=O)OCCCCCCO[N+](=O)[O-])cc1OC` (racemic), for which the Activity in data set [6] worked out at 2.24 µM; in data set [7], 3.26 µM; in data set [8], 4 µM; in data set [9] it was 4.36 µM; in data set [10] it was 4.68 µM; in data set [11], 4.98 µM. Further, the Activity turned out to be 5.09 µM in [12]; 5.3 µM in data set [13]; 5.31 µM in data set [14]; 5.33 µM in [15]; 5.38 µM in [16]; 0.92% in the data set on Liver [17]. Also, the Activity in the data set on Liver [18] was 1.33%; in the data set with Liver [19] it was 1.35%; in data set [20] it was 1.17 µM; in the data set on Liver [21] it was 0.75%. Further, in data set [3], the inhibition at 100 µM was determined as 19.7%. Also, in data set [4], the IC50 was 320 µM.
On to `CCCCC(OC(=O)CN1CCN(CCCCCCOc2ccc(-c3cc(=S)ss3)cc2)CC1)c1ccccc1C(=O)Oc1ccc(/C=C/C(=O)OCCO[N+](=O)[O-])cc1OC` (racemic), for which the Activity came out at 3.17 µM in data set [6]; 4.13 µM in [7]; 4.98 µM in data set [8]; 5.53 µM in data set [9]; 5.97 µM in [10]; 6.41 µM in data set [11]. Besides, the Activity is 6.88 µM in data set [12]; 7.28 µM in data set [13]; 7.47 µM in [14]; 7.51 µM in data set [15]; 7.51 µM in [16]; 1.73% with Liver [17]. The Activity with Liver [18] is 2.39%; with Liver [19] it was 2.41%; in data set [20] it was 1.96 µM; with Liver [21] it was 1.6%. In addition, the inhibition at 100 µM in data set [3] came out at 19.7%. Also, the IC50 in data set [4] was 430 µM.
